Results published in ChEMBL document CHEMBL3085766, “Synthesis, ex vivo and in silico studies of 3-cyano-2-pyridone derivatives with vasorelaxant activity” (Eur J Med Chem, 2013).

Tests used:
Aorta [1] = assay: Vasorelaxant activity in rat endothelium-intact thoracic aortic ring assessed as inhibition of noradrenaline-induced contraction; format: functional, tissue-based
Procedure, shortened: (§1)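 Isometric tension of isolated rat thoracic aorta rings, endothelium intact or removed, recorded with a force transducer. After stabilization, rings were challenged with […] for 10 min and washed in fresh Krebs solution. This was done three times at 30-min intervals. Endothelial status was confirmed by […] relaxation in the last contraction. Rings were then contracted with NA and given quarter-log cumulative concentrations; EC50 derived.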

Aorta [2] = assay: Vasorelaxant activity in rat endothelium-intact thoracic aortic ring assessed as inhibition of noradrenaline-induced contraction relative to control; format: functional; procedure, shortened: as §1
Aorta [3] = assay: Vasorelaxant activity in rat endothelium-denuded thoracic aortic ring assessed as inhibition of noradrenaline-induced contraction relative to control; format: functional; procedure, shortened: as §1
Aorta [4] = assay: Vasorelaxant activity in rat endothelium-denuded thoracic aortic ring assessed as inhibition of noradrenaline-induced contraction; format: functional, tissue-based; procedure, shortened: as §1

EC50 (Aorta [1])	EC50 (Aorta [4])	Structure (SMILES)	Efficacy (Aorta [2])	Efficacy (Aorta [3])	inhibition (Aorta [4])
4.4 µM	3.6 µM	CCOC(=O)c1c(C)[nH]c(=O)c(C#N)c1-c1ccc([N+](=O)[O-])cc1[N+](=O)[O-]	97%	99%	Dose-dependent effect
22 µM	31 µM	CCOC(=O)c1c(C)[nH]c(=O)c(C#N)c1-c1ccco1	100%	93%	Dose-dependent effect
270 µM	178 µM	CCOC(=O)c1c(C)[nH]c(=O)c(C#N)c1-c1ccncc1	85.47%	86.4%	Dose-dependent effect

The next lines start with the molecule.

Structure (SMILES)	EC50 (Aorta [1])	EC50 (Aorta [4])	Efficacy (Aorta [2])	Efficacy (Aorta [3])	inhibition (Aorta [4])
C[N+](C)(C)CCOC(N)=O.[Cl-] [CARBACHOL]	0.3 µM		74.06%		
COC(=O)C1=C(C)NC(C)=C(C(=O)OC)C1c1ccccc1[N+](=O)[O-] [NIFEDIPINE]		0.03 µM		97%	
CCOC(=O)c1c(C)[nH]c(=O)c(C#N)c1-c1cccc(Cl)c1	85 µM	62 µM	97%	99%	Dose-dependent effect
CCOC(=O)c1c(C)[nH]c(=O)c(C#N)c1-c1ccc([N+](=O)[O-])cc1	7 µM	8.2 µM	98%	95%	Dose-dependent effect
CCOC(=O)c1c(C)[nH]c(=O)c(C#N)c1-c1cccs1	5 µM	12 µM	100%	99%	Dose-dependent effect
